Active and inactive are the calls of the source. The calls are words filed in the database; no cut-off is given here.
Tests used:
[1] = target: Cannabinoid receptor 1 (Homo sapiens, UniProt P21554); test: Displacement of [3H]CP-55940 from human recombinant CB1 receptor expressed in HEK293 cells; assay type: cell-based
[2] = target: Cannabinoid receptor 2 (Homo sapiens, UniProt P34972); test: Displacement of [3H]CP-55940 from human recombinant CB2 receptor expressed in HEK293 cells; assay type: cell-based
[3] = Cytotoxicity against human U87MG cells at 10 uM after 48 hrs by WST1 assay; assay type: functional, U-87MG ATCC
Summary of the method: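 U87MG cells (4 × 10³ per well) in serum-free medium, attached 24 h, then exposed to compound at 10 µM for 48 h (DMSO stock diluted in medium). Viability inhibition by WST-1 (60 min, 37 °C, A450) compared with solvent-treated controls.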

[4] = system: Jurkat; test: Cytotoxicity against human Jurkat cells after 48 hrs by WST1 assay; assay type: functional, cell-based
Summary of the method: (§1)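 Jurkat (2 × 10⁴ per well, 2 h settling) or U87MG (4 × 10³ per well, 24 h attachment) cells in serum-free medium. Exposed to compound (0.1-10 µM; DMSO stocks diluted in medium) for 48 h. Viability read by WST-1 (60 min, 37 °C, A450) against solvent controls, blank-subtracted. IC50 is the concentration giving 50% of control absorbance. Three experiments in triplicate.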

[5] = Cytotoxicity against human U87MG cells after 48 hrs by WST1 assay; assay type: functional, cell-based; settings: u-87mg atcc; summary of the method: as §1
[6] = system: Jurkat; test: Cytotoxicity against human Jurkat cells at 10 uM after 48 hrs by WST1 assay in presence of AM630; assay type: functional, cell-based
Summary of the method: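 Jurkat cells (2 × 10⁴ per well) in serum-free medium, after 2 h, exposed to compound (10 µM) together with CB2 antagonist AM630 (1 µM) for 48 h. Viability by WST-1 (60 min, 37 °C, A450) against solvent controls. Two experiments in triplicate.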

Chain of Cannabinoid receptor 2 (P34972 whole entry): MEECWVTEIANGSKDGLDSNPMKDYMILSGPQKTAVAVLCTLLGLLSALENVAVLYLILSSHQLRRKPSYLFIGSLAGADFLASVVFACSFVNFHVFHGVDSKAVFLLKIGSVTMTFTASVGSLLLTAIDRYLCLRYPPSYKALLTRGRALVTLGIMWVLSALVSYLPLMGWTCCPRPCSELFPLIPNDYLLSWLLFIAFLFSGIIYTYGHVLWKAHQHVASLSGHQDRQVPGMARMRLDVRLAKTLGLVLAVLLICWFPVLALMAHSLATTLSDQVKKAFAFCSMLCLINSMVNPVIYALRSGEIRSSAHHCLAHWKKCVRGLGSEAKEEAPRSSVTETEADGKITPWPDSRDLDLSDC
Chain of Cannabinoid receptor 1 (P21554 whole entry): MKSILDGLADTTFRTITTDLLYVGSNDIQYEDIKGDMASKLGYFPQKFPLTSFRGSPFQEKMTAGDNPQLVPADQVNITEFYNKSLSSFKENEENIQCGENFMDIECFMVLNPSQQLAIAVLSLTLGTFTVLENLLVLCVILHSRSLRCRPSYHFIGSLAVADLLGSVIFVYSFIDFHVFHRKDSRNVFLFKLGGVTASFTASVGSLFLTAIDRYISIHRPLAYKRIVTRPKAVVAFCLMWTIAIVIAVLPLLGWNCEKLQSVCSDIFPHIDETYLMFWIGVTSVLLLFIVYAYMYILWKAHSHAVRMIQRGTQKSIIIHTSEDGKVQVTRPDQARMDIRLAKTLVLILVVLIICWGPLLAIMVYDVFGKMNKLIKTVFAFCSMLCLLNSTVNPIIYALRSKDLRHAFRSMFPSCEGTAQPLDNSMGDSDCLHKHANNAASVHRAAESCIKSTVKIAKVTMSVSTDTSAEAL

SMILES | Ki [1] [nM] | Ki [2] [nM] | further results
C[C@H]1CC[C@@H](NC(=O)c2cc3cccnc3n(Cc3ccc(F)cc3)c2=O)CC1 | 200 | 0.7 | –
CCCC(C)(C)c1ccc2c(c1)OC(C)(C)[C@@H]1CC=C(C)C[C@@H]21 | – | 3 | –
O=C(NC1CCCCCC1)c1cc2cccnc2n(Cc2ccc(F)cc2)c1=O | 9.6 | 0.7 | –
CC1CCC(NC(=O)c2cc3cccnc3n(CCN3CCOCC3)c2=O)CC1 (centres undefined) | 1000 | 1.9 | –
CC1CCC(NC(=O)c2cc3cccnc3n(Cc3ccc(F)cc3)c2=O)CC1 (centres undefined) | 200 | 0.9 | –
C[C@H]1CC[C@@H](NC(=O)c2cc3cccnc3n(Cc3ccccc3)c2=O)CC1 | 1520 | 5.8 | –
CCCCn1c(=O)c(C(=O)NC2CCCCC2)cc2cccnc21 | 5600 | 70 | –
O=C(NC1CCCCC1)c1cc2cccnc2n(CCN2CCOCC2)c1=O | 560 | 7.9 | –
CC1CCC(NC(=O)c2cc3cccnc3n(Cc3ccccc3)c2=O)CC1 (centres undefined) | 1600 | 7.8 | Activity [3]: 20%; Activity [4]: Dose-dependent effect; IC50 [4]: 5980 nM; IC50 [5]: Not Active
O=C(NC1CCCCCC1)c1cc2cccnc2n(Cc2ccccc2)c1=O | 960 | 22 | –
C[C@H]1CC[C@H](NC(=O)c2cc3cccnc3n(Cc3ccc(F)cc3)c2=O)CC1 | 300 | 9 | –
O=C(NC1CCCCC1)c1cc2cccnc2n(Cc2ccccc2)c1=O | 560 | 31 | –
COc1ccc(C(=O)c2c(C)n(CCN3CCOCC3)c3cc(I)ccc23)cc1 | – | – | Activity [6]: inactive
O=C(NC1CCCCC1)c1cc2cccnc2n(Cc2ccc(F)cc2)c1=O | 56 | 2.2 | –
CCCn1c(C)c(C(=O)c2cccc3ccccc23)c2ccccc21 | – | – | Activity [3]: 20%; IC50 [4]: 9600 nM; IC50 [5]: Not Active
O=C(NCCc1ccc(F)cc1)c1cc2cccnc2n(Cc2ccccc2)c1=O | 6950 | 69.8 | –
C[C@H]1CC[C@H](NC(=O)c2cc3cccnc3n(Cc3ccccc3)c2=O)CC1 | 5250 | 39.8 | –
O=C(NC1CCCCCC1)c1cc2cccnc2n(CCN2CCOCC2)c1=O | 18 | 3 | –
